“Also recorded” adds a separate entry of the source.
Experiments:
[1] = tested on: panel of receptors/transporters (n = 38); experiment: Off-target selectivity screening, receptor/transporter binding panel; settings: up to 10 μmol/L
panel of enzymes (n = 6) = experiment: Off-target selectivity screening, enzyme panel; type: biochemical; settings: up to 10 μmol/L
[2] = Long-term chemical stability at ambient conditions; type: physicochemical
[3] = Particle size by dynamic light scattering; type: physicochemical; settings: 5% aqueous mannitol, monomodal
cathepsin S (CTSS) = cathepsin S (CTSS) (Homo sapiens, UniProt P25774); experiment: Enzyme-mediated metabolism of SDX-7320 in vitro; type: in vitro ADME; settings: 0.5 mg/mL SDX-7320, 37°C, LC/MS
Chain of cathepsin S (CTSS) (P25774 115-331): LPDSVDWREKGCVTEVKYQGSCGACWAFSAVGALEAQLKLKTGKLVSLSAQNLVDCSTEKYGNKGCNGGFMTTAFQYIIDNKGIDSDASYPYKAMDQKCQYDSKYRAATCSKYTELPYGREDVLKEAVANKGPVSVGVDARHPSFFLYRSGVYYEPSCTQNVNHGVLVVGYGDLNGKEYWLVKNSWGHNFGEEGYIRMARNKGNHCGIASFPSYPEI

[4] = tested on: cathepsin isoforms L, H, C, K, and B; experiment: Enzyme-mediated metabolism of SDX-7320 in vitro; type: in vitro ADME, human; settings: 0.5 mg/mL SDX-7320, 37°C, LC/MS
METAP2 [5] = target: T1, METAP2 (Homo sapiens, UniProt P50579); experiment: In vitro competition binding to METAP2; settings: competition with biotinylated SDX-9280
T1 sequence (P50579 whole entry): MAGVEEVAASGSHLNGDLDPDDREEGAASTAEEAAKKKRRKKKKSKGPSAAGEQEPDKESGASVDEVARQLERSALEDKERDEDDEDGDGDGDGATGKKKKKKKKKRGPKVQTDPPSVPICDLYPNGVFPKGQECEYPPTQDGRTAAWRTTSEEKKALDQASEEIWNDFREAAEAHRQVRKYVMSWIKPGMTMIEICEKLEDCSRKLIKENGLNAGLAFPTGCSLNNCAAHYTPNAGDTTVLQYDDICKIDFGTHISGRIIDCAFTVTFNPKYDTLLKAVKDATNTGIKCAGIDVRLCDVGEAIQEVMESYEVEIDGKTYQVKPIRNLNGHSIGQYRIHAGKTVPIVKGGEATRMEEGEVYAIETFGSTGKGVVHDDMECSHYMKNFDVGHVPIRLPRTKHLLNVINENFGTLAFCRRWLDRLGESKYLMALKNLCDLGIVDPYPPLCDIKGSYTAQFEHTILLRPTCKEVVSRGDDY

METAP2 [6] = target: T1, METAP2; experiment: METAP2 aminopeptidase enzyme activity assay; type: biochemical
CNS exposure = type: in vivo; settings: rat, intravenous, equimolar small molecule doses
Outline: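 Plasma and CSF levels of the small-molecule inhibitor were measured in rats after intravenous dosing of the polymer conjugate, the free inhibitor or a comparator inhibitor, all at equimolar small-molecule doses. CSF was sampled near plasma Tmax. For the rapidly metabolised comparator, its active metabolite (M-IV) was measured rather than the parent.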

[7] = Rat functional observation battery; type: in vivo; settings: single dose 3, 10 and 30 mg/kg, 12 and 36 hours post-dose, GLP
Outline: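 Under GLP, male experimentally naïve CD [Crl:CD(SD)] rats, about 8 weeks old, received a single s.c. dose of 3, 10 or 30 mg/kg (ten/group). A functional observation battery was run pre-dose (day −1) and at 12 and 36 h post-dose. Mortality, clinical observations and body weights were also recorded.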

EO771 tumors = experiment: EO771 triple-negative breast cancer allograft model; type: in vivo, mouse; settings: 24 mg/kg SC, Q4D
Outline: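 Female C57Bl/6j mice, ovariectomized at 4 weeks, had EO771 cells implanted into the fourth mammary fat pad at about 18 weeks under ether anesthesia. At about 20 mm3, mice (8/group) began s.c. vehicle (5% mannitol/water, Q4D) or test compound (24 mg/kg, Q4D × 4). Tumors were excised on day 15 and formalin-fixed, paraffin-embedded. Sections were immunostained for Ki67 or CD31, scored as positive cells per tissue area. Volume: two-way ANOVA with Sidak. Staining: unpaired t test.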

MDA-MB-231 tumors = experiment: MDA-MB-231 TNBC model in chick embryos; type: in vivo, chick embryo; settings: 15, 90 μg
Outline: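 MDA-MB-231 cells were inoculated into fertilized White Leghorn eggs on embryonic day E9. From E11, embryos received vehicle, test compound (15 or 90 μg, every four days, two doses) or paclitaxel positive control (2.1 μg, every other day, four doses). Metastatic invasion into the lower chorioallantoic membrane was assessed. Tumors were dissected on E19.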

BT-474 tumors [8] = experiment: BT-474 HER-2+, estrogen receptor-positive breast cancer xenograft model; type: in vivo, mouse; settings: 6, 12 mg/kg, s.c., every four days
Outline: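 Female athymic nude mice got a 90-day 0.72 mg β-estradiol pellet s.c. Three days later, 2 × 10^7 cells in 50% Matrigel/50% RPMI1640 went into the fourth mammary fat pad. Mice were randomized at tumors >95 mm3 (8/group). Test compound, freshly prepared in 5% mannitol/water, was given s.c. Q4D × 9. Tumor volume was analysed by mixed-effects model with Dunnett comparisons.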

BT-474 tumors [9] = experiment: RNA sequencing of BT-474 xenograft tumors; type: in vivo, mouse; settings: 12 mg/kg, RNA-seq versus vehicle
Outline: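 Orthotopic BT-474 tumors came from estrogen-supplemented nude mice dosed s.c. every four days with 12 mg/kg test compound (n = 5) or vehicle (n = 6). At necropsy, tumor portions were snap-frozen and stored at −80°C for RNA isolation and sequencing. Differentially expressed genes versus vehicle were identified, then pathway enrichment analysis was run (pathways with P ≤ 0.01 reported).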

METAP1 = METAP1 (Homo sapiens, UniProt P53582); experiment: METAP1 aminopeptidase enzyme activity assay; type: biochemical; settings: up to 1000 nmol/L
HUVEC = HUVEC proliferation; type: cell-based, human; settings: 72 hours
Outline: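 HUVEC were grown in EBM-2/EGM-2 with 2% FBS and 2X gentamicin, seeded at 5,000 cells/well and left overnight. Compounds were diluted in DMSO, then in the same medium (final DMSO 0.1%). After 72 h at 37°C, CellTiter 96 Aqueous One reagent was added for 3 h at 37°C and A490 read. The mean A490 of highest-concentration wells was subtracted, and IC50 came from a four-parameter variable-slope log(inhibitor)-response fit.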

B16-F10 melanoma cells = experiment: B16-F10 syngeneic lung metastasis model; type: in vivo, mouse; settings: TNP-470 30 mg/kg every other day x 6, day 15
Outline: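 Female C57BL/6NTac mice (8/group) received B16-F10 melanoma cells by tail vein. Cells were grown in DMEM with 5% FBS at 37°C under 5% CO2. Dosing began 24 h after injection: saline vehicle, test compound 25 mg/kg Q4D × 3, and a reference METAP2 inhibitor 30 mg/kg Q2D × 6. Lungs were excised on day 15 and visible metastases counted by stereomicroscope. Two-tailed Student t test.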

[10] = cited from earlier work

CO[C@@H]1[C@H](OC(=O)N[C@H]2CC[C@H](N)CC2)CC[C@]2(CO2)[C@H]1[C@@]1(C)O[C@@H]1CC=C(C)C.O=S(=O)(O)c1ccccc1 (relative stereo) [SDX-9402, Fumagill-6-yl N-(trans-4-aminocyclohexyl)carbamate benzenesulfonic acid salt]
Off-target activity at receptors/transporters [1]: No effect was observed
Off-target activity at enzymes (panel of enzymes (n = 6)): No effect was observed

Glycine, N-(2-methyl-1-oxo-2-propen-1-yl)glycyl-L-phenylalanyl-L-leucyl-, 4-nitrophenyl ester, polymer with N-(2-hydroxypropyl)-2-methyl-2-propenamide, reaction products with (3R,4S,5S,6R)-5-methoxy-4-[(2R,3R)-2-methyl-3-(3-methyl-2-buten-1-yl)-2-oxiranyl]-1-oxaspiro[2.5]oct-6-yl N-(trans-4-aminocyclohexyl)carbamate [SDX-7320]
long-term chemical stability [2]: > 48 months
particle size distribution Z-average [3]: 10 nm
release of SDX-7539 from SDX-7320 by cathepsin S (cathepsin S (CTSS)): most active isoform; also recorded: highest activity
release of SDX-7539 from SDX-7320 by cathepsins L, H, C, K, and B [4]: catalytic activity against SDX-7320
binding to METAP2 by competition ELISA (METAP2 [5]): inactive
Inhibition of METAP2 aminopeptidase enzyme activity (METAP2 [6]; up to 10 μg/ml): inactive
CSF levels of SDX-7539 when dosed as the PDC compared with unconjugated small molecule or TNP-470 (CNS exposure): marked reduction in CSF levels
neurobehavioral FOB findings [7]: No signs of abnormal CNS-related behavioral toxicity; also recorded: no significant behavioral abnormalities
EO771 tumor growth (EO771 tumors): significantly inhibited tumor growth
CD31 staining of dissected EO771 tumors (EO771 tumors; anti-angiogenic activity): reduced staining
Ki67 staining of dissected EO771 tumors (EO771 tumors; anti-proliferative activity): reduced staining
metastasis of MDA-MB-231 tumors (human DNA in lower chorioallantoic membrane) (MDA-MB-231 tumors; every four days, two doses): significantly inhibited metastasis
MDA-MB-231 tumor blood vessel density (angiogenesis) (MDA-MB-231 tumors; two days prior to termination): significant decrease in blood vessel density
inhibition of BT-474 tumor growth (BT-474 tumors [8]): significant, dose-dependent inhibition
expression of hypoxia-regulated genes including HIF1α in BT-474 tumors (BT-474 tumors [9]): significantly reduced

CO[C@@H]1[C@H](OC(=O)NC(=O)CCl)CC[C@]2(CO2)[C@H]1[C@@]1(C)O[C@@H]1CC=C(C)C [TNP-470, O-(chloroacetyl-carbamoyl) fumagillol]
time dependence of IC50 against METAP2 (METAP2 [6]; hallmark of irreversible enzyme inhibitors): time-dependent shifts in IC50
Inhibition of METAP1 aminopeptidase activity (METAP1): neither compound inhibited METAP1
fold less potent than SDX-7539 in HUVEC growth (HUVEC): approximately 3 fold
outgrowth of B16-F10 melanoma cells in the lungs (B16-F10 melanoma cells): identical degree of inhibition
potency in vitro, fold higher than the natural product fumagillin [10]: 50 fold

From paper PMC11063762 (Molecular Cancer Therapeutics, 2024)
